12 compounds from ChEMBL document CHEMBL1275272, “Synthesis, characterization and antimicrobial activity of some disubstituted 1,3,4-oxadiazoles carrying 2-(aryloxymethyl)phenyl moiety” (2010) can be followed below.

Common to all, as to assay type: functional
For one test, the system named is Staphylococcus aureus. Put plainly: Antibacterial activity against Staphylococcus aureus after 16 to 18 hrs by serial dilution method. To be noted: for MIC: Staphylococcus aureus. An outline of the steps: (§1)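 The test compound was dissolved in DMF and serially diluted. A standard drop of the prepared microbial culture was added to each dilution, and tubes were incubated at 37 °C for 16–18 h. MIC was taken as the highest dilution that stayed clear with no visible turbidity.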

The next test deals with Escherichia coli. Put plainly: Antibacterial activity against Escherichia coli after 16 to 18 hrs by serial dilution method. To be noted: for MIC: Escherichia coli. An outline of the steps:
as §1

In another test the test system is Pseudomonas aeruginosa. Put plainly: Antibacterial activity against Pseudomonas aeruginosa after 16 to 18 hrs by serial dilution method. Conditions: for MIC: Pseudomonas aeruginosa. An outline of the steps: as §1
The subject of a further test is Klebsiella pneumoniae. Nature of the test: Antibacterial activity against Klebsiella pneumoniae after 16 to 18 hrs by serial dilution method. Conditions: for MIC: Klebsiella pneumoniae.
For the next test, the system named is Talaromyces marneffei. Nature of the test: Antifungal activity against Penicillium marneffei after 16 to 18 hrs by serial dilution method. Conditions: for MIC: Talaromyces marneffei. The procedure, abridged: as §1
In test [1] the test system is Trichophyton mentagrophytes. Nature of the test: Antifungal activity against Trichophyton mentagrophytes after 16 to 18 hrs by serial dilution method. To be noted: for MIC: Trichophyton mentagrophytes.
The subject of the next test is Aspergillus flavus. Nature of the test: Antifungal activity against Aspergillus flavus after 16 to 18 hrs by serial dilution method. Conditions: for MIC: Aspergillus flavus. The procedure, abridged: as §1
The test system of another test is Aspergillus fumigatus. Nature of the test: Antifungal activity against Aspergillus fumigatus after 16 to 18 hrs by serial dilution method. Conditions: for MIC: Aspergillus fumigatus.

A word on the MIC: it is the smallest concentration in the dilution series that meets the test's criterion for growth inhibition. Read a high MIC as a less susceptible organism.

In brackets after ≈: the same amount, converted by molar mass.

In the case of `Clc1ccc(OCc2ccccc2-c2nnc(-c3cccc(Br)c3)o2)cc1`, the “inhibition zone (IZ)” value (in the test on Staphylococcus aureus; in the test with Escherichia coli; in the test on Pseudomonas aeruginosa; with Klebsiella pneumoniae; with Talaromyces marneffei; in test [1]) was less than 10 mm each time. Besides, the “inhibition zone (IZ)” value with Aspergillus flavus and with Aspergillus fumigatus was less than 10 mm throughout. In addition, the MIC (against Staphylococcus aureus; with Escherichia coli; against Pseudomonas aeruginosa; against Klebsiella pneumoniae; in the test with Talaromyces marneffei; in test [1]) was 25 µg/mL (≈ 56.6 µM) in each case. The MIC in the test with Aspergillus flavus and with Aspergillus fumigatus was 25 µg/mL (≈ 56.6 µM) throughout.
As to `Cc1cccc(OCc2ccccc2-c2nn(CN3CCOCC3)c(=S)o2)c1`, the “inhibition zone (IZ)” value (in the test on Staphylococcus aureus; with Escherichia coli; in the test on Pseudomonas aeruginosa; in the test on Klebsiella pneumoniae; in the test on Talaromyces marneffei; in test [1]) was 11 mm each time. Also, the “inhibition zone (IZ)” value in the test on Aspergillus flavus and in the test on Aspergillus fumigatus was 11 mm each time. Also, the MIC (against Staphylococcus aureus; against Escherichia coli; in the test with Pseudomonas aeruginosa; against Klebsiella pneumoniae; against Talaromyces marneffei; in test [1]) was 12.5 µg/mL (≈ 31.4 µM) each time. Also, the MIC in the test on Aspergillus flavus and in the test with Aspergillus fumigatus was 12.5 µg/mL (≈ 31.4 µM) throughout.
Regarding `Cc1cccc(OCc2ccccc2-c2nnc(-c3cccc(Br)c3)o2)c1`, the “inhibition zone (IZ)” value (in the test on Staphylococcus aureus; in the test with Escherichia coli; with Pseudomonas aeruginosa; in the test on Klebsiella pneumoniae; with Talaromyces marneffei; in test [1]) was less than 10 mm throughout. In addition, the “inhibition zone (IZ)” value in the test on Aspergillus flavus and with Aspergillus fumigatus was less than 10 mm throughout. Moreover, the MIC (in the test with Staphylococcus aureus; in the test with Escherichia coli; in the test on Pseudomonas aeruginosa; in the test with Klebsiella pneumoniae; against Talaromyces marneffei; in test [1]) was 25 µg/mL (≈ 59.3 µM) throughout. The MIC with Aspergillus flavus and against Aspergillus fumigatus was 25 µg/mL (≈ 59.3 µM) throughout.
In the case of `Clc1ccc(OCc2ccccc2-c2nnc(SCc3ccc(Cl)cc3Cl)o2)cc1`, the “inhibition zone (IZ)” value (with Staphylococcus aureus; in the test with Escherichia coli; in the test with Pseudomonas aeruginosa; in the test on Klebsiella pneumoniae; with Talaromyces marneffei; in test [1]) was 16 mm each time. Moreover, the “inhibition zone (IZ)” value in the test on Aspergillus flavus and with Aspergillus fumigatus was 16 mm in each case. Further, the MIC (against Staphylococcus aureus; with Escherichia coli; in the test with Pseudomonas aeruginosa; with Klebsiella pneumoniae; in the test with Talaromyces marneffei; in test [1]) was 6.25 µg/mL (≈ 13.1 µM) throughout. For the same compound, the MIC with Aspergillus flavus and in the test with Aspergillus fumigatus was 6.25 µg/mL (≈ 13.1 µM) throughout.
On to `O=C(c1cc(Cl)ccc1NCn1nc(-c2ccccc2COc2ccc(Cl)cc2)oc1=S)C(F)(F)F`, for which the “inhibition zone (IZ)” value (in the test with Staphylococcus aureus; with Escherichia coli; in the test with Pseudomonas aeruginosa; in the test with Klebsiella pneumoniae; in the test on Talaromyces marneffei; in test [1]) was less than 10 mm throughout. Moreover, the “inhibition zone (IZ)” value with Aspergillus flavus and in the test on Aspergillus fumigatus was less than 10 mm in each case. Besides, the MIC (against Staphylococcus aureus; with Escherichia coli; against Pseudomonas aeruginosa; with Klebsiella pneumoniae; in the test with Talaromyces marneffei; in test [1]) was 25 µg/mL (≈ 45.1 µM) each time. For the same compound, the MIC against Aspergillus flavus and against Aspergillus fumigatus was 25 µg/mL (≈ 45.1 µM) in each case.
For `Cc1ccc(Cl)c(NCn2nc(-c3ccccc3COc3ccccc3C)oc2=S)c1`, the “inhibition zone (IZ)” value (in the test on Staphylococcus aureus; with Escherichia coli; in the test with Pseudomonas aeruginosa; in the test on Klebsiella pneumoniae; with Talaromyces marneffei; in test [1]) was less than 10 mm throughout. In addition, the “inhibition zone (IZ)” value with Aspergillus flavus and with Aspergillus fumigatus was less than 10 mm throughout. The MIC (in the test on Staphylococcus aureus; against Escherichia coli; in the test on Pseudomonas aeruginosa; in the test on Klebsiella pneumoniae; against Talaromyces marneffei; in test [1]) was 25 µg/mL (≈ 55.3 µM) throughout. The MIC against Aspergillus flavus and against Aspergillus fumigatus was 25 µg/mL (≈ 55.3 µM) each time.
As for `Cc1cccc(OCc2ccccc2-c2nnc(-c3cc(C)cc(C)c3)o2)c1`, the “inhibition zone (IZ)” value (with Staphylococcus aureus; in the test on Escherichia coli; in the test with Pseudomonas aeruginosa; with Klebsiella pneumoniae; with Talaromyces marneffei; in test [1]) was 11 mm throughout. Further, the “inhibition zone (IZ)” value with Aspergillus flavus amounted to 11 mm; in the test on Aspergillus fumigatus, 16 mm. The MIC (against Staphylococcus aureus; against Escherichia coli; against Pseudomonas aeruginosa; in the test on Klebsiella pneumoniae; in the test with Talaromyces marneffei; in test [1]) was 12.5 µg/mL (≈ 33.7 µM) throughout. Further, the MIC in the test with Aspergillus flavus was 12.5 µg/mL (≈ 33.7 µM); in the test on Aspergillus fumigatus, 6.25 µg/mL (≈ 16.9 µM).
Take `Fc1ccccc1-c1nnc(-c2ccccc2COc2ccc(Cl)cc2)o1`: the “inhibition zone (IZ)” value (in the test on Staphylococcus aureus; in the test with Escherichia coli; with Pseudomonas aeruginosa; with Klebsiella pneumoniae; in the test on Talaromyces marneffei; in test [1]) was 16 mm throughout. The “inhibition zone (IZ)” value in the test with Aspergillus flavus and in the test with Aspergillus fumigatus was 16 mm throughout. The MIC (against Staphylococcus aureus; against Escherichia coli; against Pseudomonas aeruginosa; against Klebsiella pneumoniae; in the test on Talaromyces marneffei; in test [1]) was 6.25 µg/mL (≈ 16.4 µM) each time. The MIC with Aspergillus flavus and with Aspergillus fumigatus was 6.25 µg/mL (≈ 16.4 µM) throughout.
In the case of `Cc1ccc(OCc2ccccc2-c2nn(CNc3cc(C)ccc3Cl)c(=S)o2)cc1`, the “inhibition zone (IZ)” value (in the test with Staphylococcus aureus; in the test with Escherichia coli; in the test on Pseudomonas aeruginosa; with Klebsiella pneumoniae; with Talaromyces marneffei; in test [1]) was less than 10 mm in each case. The “inhibition zone (IZ)” value with Aspergillus flavus and with Aspergillus fumigatus was less than 10 mm each time. For the same compound, the MIC (against Staphylococcus aureus; against Escherichia coli; in the test on Pseudomonas aeruginosa; against Klebsiella pneumoniae; against Talaromyces marneffei; in test [1]) was 25 µg/mL (≈ 55.3 µM) throughout. The MIC in the test on Aspergillus flavus and against Aspergillus fumigatus was 25 µg/mL (≈ 55.3 µM) in each case.
As for `CCSc1nnc(-c2ccccc2COc2ccc(Cl)cc2)o1`, the “inhibition zone (IZ)” value (in the test with Staphylococcus aureus; in the test with Escherichia coli; in the test with Pseudomonas aeruginosa; in the test on Klebsiella pneumoniae; in the test with Talaromyces marneffei; in test [1]) was less than 10 mm each time. For the same compound, the “inhibition zone (IZ)” value with Aspergillus flavus and with Aspergillus fumigatus was less than 10 mm in each case. For the same compound, the MIC (in the test on Staphylococcus aureus; in the test with Escherichia coli; in the test on Pseudomonas aeruginosa; against Klebsiella pneumoniae; in the test with Talaromyces marneffei; in test [1]) was 25 µg/mL (≈ 72.1 µM) each time. For the same compound, the MIC against Aspergillus flavus and against Aspergillus fumigatus was 25 µg/mL (≈ 72.1 µM) in each case.
Regarding `Cc1ccc(OCc2ccccc2-c2nnc(-c3ccc(Cl)cc3)o2)cc1`, the “inhibition zone (IZ)” value (with Staphylococcus aureus; with Escherichia coli; in the test on Pseudomonas aeruginosa; in the test with Klebsiella pneumoniae; in the test on Talaromyces marneffei; in test [1]) was less than 10 mm throughout. Further, the “inhibition zone (IZ)” value in the test on Aspergillus flavus and with Aspergillus fumigatus was less than 10 mm each time. Besides, the MIC (against Staphylococcus aureus; with Escherichia coli; against Pseudomonas aeruginosa; with Klebsiella pneumoniae; in the test with Talaromyces marneffei; in test [1]) was 25 µg/mL (≈ 66.3 µM) each time. Further, the MIC against Aspergillus flavus and with Aspergillus fumigatus was 25 µg/mL (≈ 66.3 µM) each time.
For the compound `S=c1oc(-c2ccccc2COc2ccc(Cl)cc2)nn1CN1CCOCC1`, the “inhibition zone (IZ)” value (in the test on Staphylococcus aureus; in the test with Escherichia coli; in the test on Pseudomonas aeruginosa; in the test on Klebsiella pneumoniae; with Talaromyces marneffei; in test [1]) was 11 mm each time. Besides, the “inhibition zone (IZ)” value in the test with Aspergillus flavus and in the test with Aspergillus fumigatus was 11 mm each time. In addition, the MIC (in the test with Staphylococcus aureus; against Escherichia coli; with Pseudomonas aeruginosa; in the test with Klebsiella pneumoniae; against Talaromyces marneffei; in test [1]) was 12.5 µg/mL (≈ 29.9 µM) throughout. For the same compound, the MIC against Aspergillus flavus and against Aspergillus fumigatus was 12.5 µg/mL (≈ 29.9 µM) in each case.
